In ChEMBL document CHEMBL4428053, “Application of a Parallel Synthetic Strategy in the Discovery of Biaryl Acyl Sulfonamides as Efficient and Selective NaV1.7 Inhibitors” (J Med Chem, 2016):
≈ marks a conversion by molar mass, not a printed value. Calls of active or inactive are those of the source. The calls are words filed in the database; no cut-off is given here.

Experiments:
[1] = target: T1, Sodium channel protein type 9 subunit alpha (Homo sapiens, UniProt Q15858); test: Inhibition of human Nav1.7 expressed in HEK293 cells incubated for 3 to 5 mins at -125 mV holding potential by electrophysiology assay; assay type: cell-based
T1 sequence (Q15858 whole entry): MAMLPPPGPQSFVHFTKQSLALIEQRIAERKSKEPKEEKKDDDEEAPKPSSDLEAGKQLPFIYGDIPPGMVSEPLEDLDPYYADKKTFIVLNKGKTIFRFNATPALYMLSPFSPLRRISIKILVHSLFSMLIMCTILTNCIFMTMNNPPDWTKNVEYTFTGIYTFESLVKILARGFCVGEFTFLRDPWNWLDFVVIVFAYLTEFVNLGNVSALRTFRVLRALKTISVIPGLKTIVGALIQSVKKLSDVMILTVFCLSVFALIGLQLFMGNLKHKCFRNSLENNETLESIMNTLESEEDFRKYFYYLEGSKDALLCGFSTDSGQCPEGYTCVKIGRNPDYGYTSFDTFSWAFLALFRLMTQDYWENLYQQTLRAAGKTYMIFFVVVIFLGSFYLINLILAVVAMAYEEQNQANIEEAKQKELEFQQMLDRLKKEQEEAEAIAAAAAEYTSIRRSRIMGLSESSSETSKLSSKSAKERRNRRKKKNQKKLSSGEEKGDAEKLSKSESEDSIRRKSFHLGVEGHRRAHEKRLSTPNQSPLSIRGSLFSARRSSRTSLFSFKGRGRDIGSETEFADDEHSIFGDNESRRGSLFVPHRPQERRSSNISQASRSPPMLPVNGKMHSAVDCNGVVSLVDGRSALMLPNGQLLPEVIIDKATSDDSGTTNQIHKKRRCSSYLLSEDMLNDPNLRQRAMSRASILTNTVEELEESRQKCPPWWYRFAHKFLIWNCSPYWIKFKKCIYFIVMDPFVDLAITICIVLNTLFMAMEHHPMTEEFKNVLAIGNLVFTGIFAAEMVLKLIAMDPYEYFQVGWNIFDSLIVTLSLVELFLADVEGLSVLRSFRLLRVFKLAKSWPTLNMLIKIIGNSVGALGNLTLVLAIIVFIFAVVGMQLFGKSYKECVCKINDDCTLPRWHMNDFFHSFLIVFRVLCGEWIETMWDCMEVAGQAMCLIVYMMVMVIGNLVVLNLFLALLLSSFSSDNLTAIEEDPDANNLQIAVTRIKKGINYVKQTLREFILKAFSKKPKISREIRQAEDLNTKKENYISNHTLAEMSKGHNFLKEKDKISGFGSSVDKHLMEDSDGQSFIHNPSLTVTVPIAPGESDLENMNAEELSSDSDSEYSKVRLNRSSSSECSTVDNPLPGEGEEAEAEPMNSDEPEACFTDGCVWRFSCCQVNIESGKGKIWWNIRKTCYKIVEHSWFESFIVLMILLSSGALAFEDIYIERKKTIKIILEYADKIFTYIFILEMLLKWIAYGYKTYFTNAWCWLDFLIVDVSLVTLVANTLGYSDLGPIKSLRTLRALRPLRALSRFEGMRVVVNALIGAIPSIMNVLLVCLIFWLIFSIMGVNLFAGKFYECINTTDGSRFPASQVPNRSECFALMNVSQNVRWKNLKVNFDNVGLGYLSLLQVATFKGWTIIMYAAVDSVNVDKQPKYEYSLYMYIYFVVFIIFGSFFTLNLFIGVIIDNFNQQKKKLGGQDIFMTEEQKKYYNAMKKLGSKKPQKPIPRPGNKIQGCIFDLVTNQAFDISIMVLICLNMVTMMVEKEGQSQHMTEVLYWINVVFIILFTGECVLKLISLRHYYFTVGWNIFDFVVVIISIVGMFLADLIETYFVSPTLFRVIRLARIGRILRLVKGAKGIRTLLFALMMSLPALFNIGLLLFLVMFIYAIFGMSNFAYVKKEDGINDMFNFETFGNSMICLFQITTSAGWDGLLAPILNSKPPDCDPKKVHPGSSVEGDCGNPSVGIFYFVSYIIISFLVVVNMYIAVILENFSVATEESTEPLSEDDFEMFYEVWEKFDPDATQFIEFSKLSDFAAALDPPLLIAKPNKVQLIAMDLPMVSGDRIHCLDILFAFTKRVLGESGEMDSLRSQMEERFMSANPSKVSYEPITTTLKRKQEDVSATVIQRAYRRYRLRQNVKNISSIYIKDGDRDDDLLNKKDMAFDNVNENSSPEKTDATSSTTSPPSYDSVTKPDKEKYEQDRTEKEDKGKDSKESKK

[2] = AUC (infinity) in Harlan rat at 10 mg/kg, po by LC-MS/MS analysis; assay type: ADME, organism-based; parameters: dose 10 mg/kg, route oral, time infinity; settings: in vivo
Outline: (§1)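 Male fed rats. The IV dose was given in 100% DMSO. The oral dose was given in 1% Tween 80, 2% HPMC, 97% water/NaOH (pH 8.5).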

[3] = Volume of distribution in Harlan rat at 1 mg/kg, iv by LC-MS/MS analysis; assay type: ADME, organism-based; settings: in vivo; outline: as §1
[4] = target: Sodium channel protein type 9 subunit alpha (Mus musculus, UniProt Q62205); test: Inhibition of Nav1.7 in C57BL/6 mouse DRG neurons assessed as reduction in native TTX-S current amplitude by manual patch clamp electrophysiology assay
Mus musculus = test: In vivo inhibition of Nav1.7 in C57BL/6 mouse assessed as reduction in histamine-induced scratching bouts at 30 mg/kg, po administered 4 hrs prior to histamine challenge measured for 15 mins; assay type: functional, organism-based
Outline: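 Mice were dosed orally with vehicle, diphenhydramine (30 mg/kg, n = 8) or test article at 30 (n = 9), 100 (n = 10) or 300 (n = 10) mg/kg; vehicle n = 12. All groups received histamine intradermally. Total scratch bouts were counted, with unbound plasma concentration reported per dose. Statistics: one-way ANOVA with Dunnett's test versus vehicle.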

[5] = target: Sodium channel protein type 8 subunit alpha (Homo sapiens, UniProt Q9UQD0); test: Inhibition of human Nav1.6 expressed in HEK293 cells assessed as reduction in peak inward current by manual whole cell patch clamp electrophysiology assay; assay type: cell-based
Chain of Sodium channel protein type 8 subunit alpha (Q9UQD0 whole entry): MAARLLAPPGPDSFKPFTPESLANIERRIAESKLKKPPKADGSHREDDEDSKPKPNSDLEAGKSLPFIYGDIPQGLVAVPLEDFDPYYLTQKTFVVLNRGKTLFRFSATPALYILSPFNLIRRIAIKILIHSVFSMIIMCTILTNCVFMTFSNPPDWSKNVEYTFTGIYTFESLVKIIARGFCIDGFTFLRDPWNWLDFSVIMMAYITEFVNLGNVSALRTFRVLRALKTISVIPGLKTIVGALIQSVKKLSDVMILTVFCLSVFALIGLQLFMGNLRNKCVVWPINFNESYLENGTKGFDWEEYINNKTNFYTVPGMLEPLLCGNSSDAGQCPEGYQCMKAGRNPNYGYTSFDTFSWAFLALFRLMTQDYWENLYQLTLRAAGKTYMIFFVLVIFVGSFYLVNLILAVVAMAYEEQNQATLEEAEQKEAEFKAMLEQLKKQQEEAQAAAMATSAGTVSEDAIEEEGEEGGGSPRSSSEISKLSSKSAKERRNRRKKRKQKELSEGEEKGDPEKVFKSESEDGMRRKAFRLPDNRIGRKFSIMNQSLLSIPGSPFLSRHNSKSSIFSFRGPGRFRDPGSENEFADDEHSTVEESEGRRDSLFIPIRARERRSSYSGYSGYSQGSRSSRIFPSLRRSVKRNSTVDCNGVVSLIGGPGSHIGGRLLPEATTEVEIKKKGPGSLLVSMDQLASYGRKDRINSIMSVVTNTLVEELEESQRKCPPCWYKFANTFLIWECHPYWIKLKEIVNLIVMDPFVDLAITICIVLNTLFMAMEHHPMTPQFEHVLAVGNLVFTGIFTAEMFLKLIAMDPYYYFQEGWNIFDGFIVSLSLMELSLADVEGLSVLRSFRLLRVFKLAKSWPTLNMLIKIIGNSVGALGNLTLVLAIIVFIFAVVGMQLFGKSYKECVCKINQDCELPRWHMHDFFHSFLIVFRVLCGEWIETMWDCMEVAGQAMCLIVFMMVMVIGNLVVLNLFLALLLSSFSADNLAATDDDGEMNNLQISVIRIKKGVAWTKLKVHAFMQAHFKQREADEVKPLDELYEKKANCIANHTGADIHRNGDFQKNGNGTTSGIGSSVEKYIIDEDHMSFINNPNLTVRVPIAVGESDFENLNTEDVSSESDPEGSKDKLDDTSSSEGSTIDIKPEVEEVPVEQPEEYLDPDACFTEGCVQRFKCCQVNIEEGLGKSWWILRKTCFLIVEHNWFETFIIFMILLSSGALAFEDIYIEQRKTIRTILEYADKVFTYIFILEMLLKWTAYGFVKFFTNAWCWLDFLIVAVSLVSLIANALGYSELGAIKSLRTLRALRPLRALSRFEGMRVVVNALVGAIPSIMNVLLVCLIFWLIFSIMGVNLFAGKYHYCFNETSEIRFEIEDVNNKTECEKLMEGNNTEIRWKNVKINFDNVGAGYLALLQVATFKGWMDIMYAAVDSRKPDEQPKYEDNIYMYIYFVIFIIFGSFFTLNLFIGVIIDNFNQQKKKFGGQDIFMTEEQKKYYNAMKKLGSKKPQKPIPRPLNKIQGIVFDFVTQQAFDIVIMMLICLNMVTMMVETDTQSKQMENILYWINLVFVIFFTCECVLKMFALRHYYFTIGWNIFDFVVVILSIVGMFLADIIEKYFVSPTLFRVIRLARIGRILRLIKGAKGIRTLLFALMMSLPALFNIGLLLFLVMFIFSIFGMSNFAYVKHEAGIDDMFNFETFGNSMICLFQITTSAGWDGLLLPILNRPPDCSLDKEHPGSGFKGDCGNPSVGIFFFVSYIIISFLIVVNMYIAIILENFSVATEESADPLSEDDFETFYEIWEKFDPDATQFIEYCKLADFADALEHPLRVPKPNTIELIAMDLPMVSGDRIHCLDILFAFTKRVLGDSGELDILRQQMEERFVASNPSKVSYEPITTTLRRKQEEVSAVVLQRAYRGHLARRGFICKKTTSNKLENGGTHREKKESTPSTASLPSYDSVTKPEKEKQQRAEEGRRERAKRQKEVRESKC

Bile salt export pump = Bile salt export pump (Homo sapiens, UniProt O95342); test: Inhibition of human BSEP in plasma membrane vesicles after 10 mins in presence of [3H]-taurocholate by topcount based transport assay; assay type: cell membranes
[6] = target: T1, Sodium channel protein type 9 subunit alpha; test: Displacement of [3H]-6,6-fused heteroaryl-sulfonamide derivative from human Nav1.7 expressed in HEK293 cell membranes preincubated for 30 mins followed by radioligand addition measured after 1 hr by scintillation counting analysis
[7] = target: T2, Nuclear receptor subfamily 1 group I member 2 (Homo sapiens, UniProt O75469); test: Induction of human PXR at 10 uM; assay type: ADME
T2 sequence (O75469 whole entry): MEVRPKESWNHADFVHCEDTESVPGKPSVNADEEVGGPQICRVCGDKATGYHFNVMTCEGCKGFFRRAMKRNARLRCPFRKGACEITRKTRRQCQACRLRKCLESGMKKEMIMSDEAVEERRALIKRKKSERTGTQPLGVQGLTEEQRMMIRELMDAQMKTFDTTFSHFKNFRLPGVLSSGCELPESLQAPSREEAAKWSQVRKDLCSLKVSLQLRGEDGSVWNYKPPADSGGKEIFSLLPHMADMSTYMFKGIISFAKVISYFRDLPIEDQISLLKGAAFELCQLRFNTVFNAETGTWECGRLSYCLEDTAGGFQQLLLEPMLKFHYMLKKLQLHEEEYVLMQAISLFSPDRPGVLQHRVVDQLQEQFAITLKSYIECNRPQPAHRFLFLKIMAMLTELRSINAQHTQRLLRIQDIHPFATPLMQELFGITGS

[8] = Apparent passive permeability in MDCK cells at 5 uM after 120 mins by LC/MS/MS analysis; assay type: ADME, cell-based, Canis lupus familiaris; settings: dog
Cytochrome P450 2D6 = Cytochrome P450 2D6 (Homo sapiens, UniProt P10635)
Chain of Cytochrome P450 2D6 (P10635 whole entry): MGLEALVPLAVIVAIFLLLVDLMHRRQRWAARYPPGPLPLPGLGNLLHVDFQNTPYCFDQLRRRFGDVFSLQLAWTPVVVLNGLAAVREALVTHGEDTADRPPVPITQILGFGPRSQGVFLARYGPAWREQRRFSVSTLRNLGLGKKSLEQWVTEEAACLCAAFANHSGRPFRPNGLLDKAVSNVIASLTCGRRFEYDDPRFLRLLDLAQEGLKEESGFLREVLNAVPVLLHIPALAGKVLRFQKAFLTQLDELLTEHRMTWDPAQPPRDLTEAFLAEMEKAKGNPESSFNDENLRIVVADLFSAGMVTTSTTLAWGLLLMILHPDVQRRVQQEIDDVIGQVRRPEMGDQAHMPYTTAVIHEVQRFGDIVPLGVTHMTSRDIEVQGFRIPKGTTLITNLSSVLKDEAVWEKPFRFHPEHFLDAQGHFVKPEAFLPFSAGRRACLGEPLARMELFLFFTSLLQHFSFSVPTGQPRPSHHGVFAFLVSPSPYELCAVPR

in vitro = settings: rat, liver microsomes
physchem = settings: fasted state simulated intestinal fluid, pH 6.8
[9] = Toxicity in C57BL/6 mouse assessed as reduction in locomotor activity at 30 mg/kg, po for 4 hrs by open field test; settings: in vivo

Work on COc1cc(C(=O)NS(C)(=O)=O)c(F)cc1-c1cnc(Oc2cc(F)ccc2F)c(Cl)c1 yielded an IC50 [1] of 69 nM, an AUC(0-inf) [2] of 377 µM·h and a Vd [3] of 0.93 L/kg. The IC50 [4] was 270 nM, the inhibition (Mus musculus) was “inactive” and the IC50 [5] was 9400 nM. The IC50 (Bile salt export pump) was 13300 nM, the IC50 [6] was 17 nM and the Activity [7] was 3%. The Papp at 2 h, 5 µM [8] was 22.4 ×10⁻⁶ cm/s, the IC50 (Cytochrome P450 2D6) was over 50000 nM and the microsomal CLint at 1 µM (in vitro) was under 14 µL/min/mg. For the same molecule, the solubility thermodynamic at 24 h (physchem) was 500 µM (≈ 243 µg/mL) and the Activity [9] was “Non-Toxic”.
